Source: ChEMBL document CHEMBL1649390, “New (RS)-benzoxazepin-purines with antitumour activity: The chiral switch from (RS)-2,6-dichloro-9-[1-(p-nitrobenzenesulfonyl)-1,2,3,5-tetrahydro-4,1-benzoxazepin-3-yl]-9H-purine” (Eur J Med Chem, 2011)
pIC50: −log10 of the molar value.

Legend:
[1] = Therapeutic index, ratio of IC50 for human MCF10A cells to IC50 for human MDA-MB-231 cells expressing high level of p53; assay type: cell-based; conditions: MCF10A cells versus MDA-MB-231 cells (high level of p53), read-out: Ratio IC50
Summary of the method: (§1)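 Ratio of IC50 in non-tumour MCF-10A to IC50 in the tumour line, both from the SRB growth assay described for cytotoxicity.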

[2] = system: MDA-MB-231; experiment: Cell cycle arrest in human MDA-MB-231 cells assessed as accumulation at S phase after 48 hrs using propidium iodide staining by flow cytometry (reference value: 26.35 +/- 0.03 %); assay type: functional
[3] = system: MCF7; experiment: Induction of apoptosis in human MCF7 cells assessed as cell viability at IC50 concentration after 24 hrs using V-FITC and propidium iodide staining by flow cytometry (reference value: 90.42 +/- 0.63 %); assay type: functional
[4] = Therapeutic index, ratio of IC50 for human MCF10A cells to IC50 for human MCF7 cells expressing wild type p53 and ras mutant; assay type: cell-based; conditions: MCF10A cells versus MCF7 cells (wild type p53, ras mutant), read-out: Ratio IC50; summary of the method: as §1
[5] = system: Mus musculus; experiment: Acute toxicity in BALB/c mouse assessed as mortality up to 200 mg/kg, ip after 2 weeks; assay type: organism-based; design: dose 200 mg/kg, route intraperitoneal; conditions: in vivo, 336 h
Summary of the method: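 Six-week-old female BALB/c mice (about 20 g) were given a single i.p. bolus at 50, 75, 100, 150 and 200 mg/kg (n = 25), dissolved in 0.25 mL of 0.9% NaCl/DMSO. Vehicle controls received saline or DMSO alone. Mice were weighed and scored twice weekly for 2 weeks for systemic toxicity (listlessness, weight loss) and local toxicity (alopecia, skin reaction, leg motility).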

[6] = system: MCF7; experiment: Induction of apoptosis in human MCF7 cells assessed as early apoptotic cells at IC50 concentration after 48 hrs using V-FITC and propidium iodide staining by flow cytometry relative to control; assay type: functional
[7] = system: MCF7; experiment: Induction of apoptosis in human MCF7 cells assessed as late apoptotic cells at IC50 concentration after 24 hrs using V-FITC and propidium iodide staining by flow cytometry (reference value: 0.03 +/- 0.01 %); assay type: functional
[8] = system: MCF7; experiment: Induction of apoptosis in human MCF7 cells assessed as early apoptotic cells at IC50 concentration after 24 hrs using V-FITC and propidium iodide staining by flow cytometry relative to control; assay type: functional
[9] = Cytotoxicity against human MCF10A cells […] by SRB assay; assay type: cell-based; conditions: MCF-10A
[10] = Cell cycle arrest in human MCF10A cells assessed as accumulation at G0/G1 phase after 48 hrs using propidium iodide staining by flow cytometry (reference value: 65.70 +/- 1.14 %); assay type: ADME, cell-based; conditions: mcf-10a
[11] = system: MCF7; experiment: Cell cycle arrest in human MCF7 cells assessed as accumulation at S phase after 48 hrs using propidium iodide staining by flow cytometry (reference value: 8.55 +/- 0.40 %); assay type: functional
[12] = system: MDA-MB-231; experiment: Cell cycle arrest in human MDA-MB-231 cells assessed as accumulation at G0/G1 phase after 48 hrs using propidium iodide staining by flow cytometry (reference value: 42.06 +/- 0.01 %); assay type: functional
[13] = system: MCF7; experiment: Cell cycle arrest in human MCF7 cells assessed as accumulation at G2/M phase after 48 hrs using propidium iodide staining by flow cytometry (reference value: 1.57 +/- 2.12 %); assay type: functional
[14] = system: MCF7; experiment: Cytotoxicity against human MCF7 cells expressing wild type p53 and ras mutant […]; assay type: functional, cell-based
[15] = system: MCF7; experiment: Induction of apoptosis in human MCF7 cells assessed as necrotic cells at IC50 concentration after 24 hrs using V-FITC and propidium iodide staining by flow cytometry (reference value: 9.55 +/- 0.21 %); assay type: functional
[16] = system: Mus musculus; experiment: Acute toxicity in BALB/c mouse assessed as mortality up to 50 mg/kg, po after 2 weeks; assay type: organism-based; design: dose 50 mg/kg, route oral; conditions: in vivo, 336 h
Summary of the method: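 Female BALB/c mice, six weeks old (about 20 g), were dosed once by gavage at 0.05, 0.5, 5 and 50 mg/kg (n = 25) in 0.25 mL of 0.9% NaCl/DMSO. Controls received saline or DMSO alone. Body weight and signs of systemic toxicity (listlessness, weight loss) and local toxicity (alopecia, skin reaction, leg motility) were checked twice weekly over 2 weeks.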

[17] = Cell cycle arrest in human MCF10A cells assessed as accumulation at S phase after 48 hrs using propidium iodide staining by flow cytometry (reference value: 21.78 +/- 0.46 %); assay type: ADME, cell-based; conditions: mcf-10a
[18] = system: MDA-MB-231; experiment: Cell cycle arrest in human MDA-MB-231 cells assessed as accumulation at G2/M phase after 48 hrs using propidium iodide staining by flow cytometry (reference value: 31.59 +/- 0.03 %); assay type: functional
[19] = system: MCF7; experiment: Induction of apoptosis in human MCF7 cells assessed as necrotic cells at IC50 concentration after 48 hrs using V-FITC and propidium iodide staining by flow cytometry (reference value: 12.61 +/- 7.50 %); assay type: functional
[20] = system: MCF7; experiment: Induction of apoptosis in human MCF7 cells assessed as viable cells at IC50 concentration after 48 hrs using V-FITC and propidium iodide staining by flow cytometry (reference value: 86.26 +/- 7.25 %)
[21] = system: MDA-MB-231; experiment: Cytotoxicity against human MDA-MB-231 cells expressing high level of p53 […]; assay type: functional, cell-based
[22] = Cell cycle arrest in human MCF10A cells assessed as accumulation at G2/M phase after 48 hrs using propidium iodide staining by flow cytometry (reference value: 12.55 +/- 0.68 %); assay type: ADME, cell-based; conditions: mcf-10a
[23] = system: MCF7; experiment: Cell cycle arrest in human MCF7 cells assessed as accumulation at G0/G1 phase after 48 hrs using propidium iodide staining by flow cytometry (reference value: 89.88 +/- 1.73 %); assay type: functional
[24] = system: MCF7; experiment: Induction of apoptosis in human MCF7 cells assessed as late apoptotic cells at IC50 concentration after 24 hrs using V-FITC and propidium iodide staining by flow cytometry (reference value: 1.11 +/- 0.24 %); assay type: functional

Which selectivity ratio [1] does the source give for O=[N+]([O-])c1ccc(S(=O)(=O)N2CC(n3cnc4c(Cl)nc(Cl)nc43)OCc3ccccc32)cc1 (racemic) here?
The selectivity ratio was 11.

What about the Activity [2] of the same molecule?
Its Activity is 29.36%.

What about the Activity [3] of the same molecule?
The Activity was 94.16%.

What about the selectivity ratio [4] of the same molecule?
The selectivity ratio was 5.14.

What about the Activity [5] of the same molecule?
Its Activity is “Non-toxic”.

And the Activity [6]?
The Activity was 23.38%.

What about the Activity [7] of the same molecule?
Its Activity is 0.23%.

What about the Activity [8] of the same molecule?
The Activity was 0.66%.

And the pIC50 [9]?
Its pIC50 is 5.74.

And the Activity [10]?
Its Activity is 65.94%.

What about the Activity [11] of the same molecule?
The Activity was 8.55%.

And the Activity [12]?
The Activity was 45.4%.

What about the Activity [13] of the same molecule?
Its Activity is 1.57%.

What about the pIC50 [14] of the same molecule?
Its pIC50 is 6.45.

And the Activity [15]?
Its Activity is 4.93%.

And the Activity [16]?
The Activity was “Non-toxic”.

And the Activity [17]?
Its Activity is 22.14%.

What about the Activity [18] of the same molecule?
The Activity was 25.4%.

And the Activity [19]?
Its Activity is 16.13%.

And the viability [20]?
Its viability is 46.65%.

And the pIC50 [21]?
The pIC50 was 6.78.

What about the Activity [22] of the same molecule?
Its Activity is 11.92%.

What about the Activity [23] of the same molecule?
The Activity was 87.2%.

What about the Activity [24] of the same molecule?
Its Activity is 13.84%.
